For data set [1], the system named is MM1.S. Put plainly: Cytotoxicity against human MM1S cells measured after 72 hrs by MTS assay. Format: functional, cell-based. In outline:
(§1)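 MM-1S seeded at 2 × 10⁴/well or RPMI 8226 at 0.5 × 10⁴/well, 100 μL, exposed to compound 72 h. MTS added (0.5 mg/mL final) for 2–4 h, absorbance read at 490 nm with 690 nm background subtraction. Inhibition = (A_control − A_sample)/A_control; IC50 from sigmoidal variable-slope nonlinear fit.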

The target in data set [2] is T1, Proteasome Macropain subunit MB1 (Homo sapiens, UniProt P28074).
T1 sequence (P28074 whole entry): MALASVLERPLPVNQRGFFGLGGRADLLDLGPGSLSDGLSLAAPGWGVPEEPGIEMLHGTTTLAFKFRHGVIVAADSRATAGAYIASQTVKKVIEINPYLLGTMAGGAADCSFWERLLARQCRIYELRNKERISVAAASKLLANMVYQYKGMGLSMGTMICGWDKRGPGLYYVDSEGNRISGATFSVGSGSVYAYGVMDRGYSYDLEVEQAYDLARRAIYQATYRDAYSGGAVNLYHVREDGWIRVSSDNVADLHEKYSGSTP
Put plainly: Inhibition of chymotrypsin-like activity of human 20S proteasome pretreated for 15 mins followed by Suc-Leu-Leu-Val-Tyr-AMC substrate addition by fluorescence assay. In outline: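 Purified human proteasome (25 μg/mL) in 100 mM Tris-HCl pH 8.0 preincubated with compound 15 min, then Suc-Leu-Leu-Val-Tyr-AMC (50 μM) added; 50 μL reaction. AMC release followed as fluorescence increase at ex 355/em 460 nm. IC50 from sigmoidal variable-slope fit.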

For data set [3], the target named is T2, Proteasome subunit beta type-5 (Mus musculus) (UniProt O55234).
T2 sequence (whole entry): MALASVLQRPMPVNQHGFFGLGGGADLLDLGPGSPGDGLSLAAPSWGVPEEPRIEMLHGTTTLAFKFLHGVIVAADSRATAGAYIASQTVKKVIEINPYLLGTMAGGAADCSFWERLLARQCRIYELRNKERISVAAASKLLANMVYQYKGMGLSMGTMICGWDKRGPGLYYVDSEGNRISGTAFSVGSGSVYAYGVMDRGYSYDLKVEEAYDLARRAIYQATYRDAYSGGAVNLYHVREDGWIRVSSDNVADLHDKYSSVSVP
Put plainly: Inhibition of chymotrypsin-like activity of 20S proteasome in mouse blood at 2.5 uM pretreated for 40 mins followed by Suc-Leu-Leu-Val-Tyr-AMC substrate addition by fluorescence assay relative to control. In outline: (§2)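 Normal mouse whole blood incubated with compound (1:50 volume ratio) 40 min, then pelleted. Cells lysed in 5 mM EDTA pH 8.0 at 4 °C 60 min, lysate protein by Bradford. 100 μg protein assayed in 20 mM HEPES pH 8.0, 0.5 mM EDTA, 0.05% SDS, 1% DMSO with 50 μM […]; fluorescence ex 355/em 460 nm.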

The subject of data set [4] is RPMI-8226. Put plainly: Cytotoxicity against human RPMI8226 cells measured after 72 hrs by MTS assay. The data set is classed as functional, cell-based. The conditions noted are these: RPMI-8226, 72 h. In outline: as §1
The target of data set [5] is T2, Proteasome subunit beta type-5 (Mus musculus). In words: Inhibition of chymotrypsin-like activity of 20S proteasome in mouse blood at 0.5 uM pretreated for 40 mins followed by Suc-Leu-Leu-Val-Tyr-AMC substrate addition by fluorescence assay. The method, boiled down:
as §2

Data set [6] in a line: Half-life in mouse plasma at 2 uM by LC-MS/MS analysis. Format: ADME, cell-free. The method, boiled down: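 Mouse plasma on sodium heparin. 10 mM DMSO stocks diluted to 0.02 mM in 0.05 M sodium phosphate with 0.5% BSA, then spiked into pre-warmed plasma to 2 µM final, duplicates (n=2), 37 °C water bath. Each time point quenched with acetonitrile; sonicated, shaken, centrifuged, supernatant diluted 1:1 in water, LC-MS/MS.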

Data set [7] relates to Mus musculus. Put plainly: In vivo inhibition of chymotrypsin-like activity of 20S proteasome in blood cell of BALB/c mouse at 5 mg/kg, iv after 2 hrs using Suc-Leu-Leu-Val-Tyr-AMC substrate measured by fluorescence assay. Format: functional. The method, boiled down:
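BALB/c mice 6-8 weeks, 3 per group, single i.v. dose; positive control 5 mg/kg. Tail-vein blood taken at 1, 2 and 24 h into K2-EDTA tubes. Blood PBS-washed, cells lysed in 5 mM EDTA pH 8.0 for 60 min at 4 °C, clarified lysate assayed for chymotrypsin-like activity as in the in vitro assay.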

The source made the active and inactive calls. No cut-off for these calls is given here.

The IC50 is the concentration needed to halve the response being measured. The term inhibition denotes how much of the control response was suppressed. For the compound `CC(C)(C)CNC(=O)C[C@H](NC(=O)N1CCC(C(=O)Nc2nccs2)CC1)C(=O)N[C@@H](CCc1ccccc1)C(=O)NCc1ccccc1Cl`, the IC50 in data set [1] amounted to 7.2 nM; in data set [2] it was 0.9 nM; in data set [4], 10.2 nM. In addition, the inhibition result in data set [3] and in data set [5] was “Active” each time.

As to `COc1ccc(NC(=O)C2CCN(C(=O)N[C@@H](CC(=O)NCC(C)(C)C)C(=O)N[C@@H](CCc3ccccc3)C(=O)NCc3ccccc3Cl)CC2)cc1`, the IC50 in data set [2] stood at 25.7 nM.

For `CC(C)(C)CNC(=O)C[C@H](NC(=O)N1CCC(C(=O)Nc2ccccn2)CC1)C(=O)N[C@@H](CCc1ccccc1)C(=O)NCc1ccccc1Cl`, the values for the IC50 in data set [1], in data set [2] and in data set [4] were 4.3 nM, 1 nM and 3.8 nM, respectively.

For orientation: half-life means how long it takes for the measured level to halve. With `CC(C)(C)CNC(=O)C[C@H](NC(=O)c1ccc(F)cc1)C(=O)N[C@@H](CCc1ccccc1)C(=O)NCc1ccccc1Cl`, the half-life at 2 µM in data set [6] came out at 5.61 h.

Regarding `CC(C)(C)CNC(=O)C[C@H](NC(=O)C1CCN(C(=O)c2ccc(F)cc2)CC1)C(=O)N[C@@H](CCc1ccccc1)C(=O)NCc1ccccc1Cl`, the figures for the IC50 in data set [1], in data set [2] and in data set [4] were 31.8 nM, 2.6 nM and 22.7 nM, respectively.

For `CC(C)(C)CNC(=O)C[C@H](NC(=O)N1CCC(C(=O)Nc2cnccn2)CC1)C(=O)N[C@@H](CCc1ccccc1)C(=O)NCc1ccc2c(c1)OCO2`, in data set [2], the IC50 was 2.9 nM.

`CC(C)(C)CNC(=O)C[C@H](NC(=O)N1CCC(NC(=O)c2cnccn2)CC1)C(=O)N[C@@H](CCc1ccccc1)C(=O)NCc1ccc(F)cc1F`: the IC50 in data set [2] stood at 10.8 nM.

As for `CC(C)(C)CNC(=O)C[C@H](NC(=O)N1CCC(C(=O)Nc2cccnc2)CC1)C(=O)N[C@@H](CCc1ccccc1)C(=O)NCc1ccccc1Cl`, the IC50 in data set [1] turned out to be 20.7 nM; in data set [2], 0.7 nM; in data set [4], 20.8 nM. The inhibition in data set [3] was greater than 70%.

For the compound `CC(C)(C)CNC(=O)C[C@H](NC(=O)N1CCC(C(=O)Nc2cnccn2)CC1)C(=O)N[C@@H](CCc1ccccc1)C(=O)NCc1ccccc1Cl`, the figures for the IC50 in data set [1], in data set [2] and in data set [4] were 15.8 nM, 0.6 nM and 17.1 nM, respectively. Also, in data set [3], the inhibition is greater than 70%.

Turning to `CC(C)(C)CNC(=O)C[C@H](NC(=O)N1CCC(NC(=O)c2cnccn2)CC1)C(=O)N[C@@H](Cc1ccccc1)C(=O)NCc1ccccc1Cl`, the IC50 in data set [2] came to 41 nM.

Take `CC(C)(C)CNC(=O)C[C@H](NC(=O)N1CCN(C(=O)c2ccc(F)cc2)CC1)C(=O)N[C@@H](CCc1ccccc1)C(=O)NCc1ccccc1Cl`: the IC50 in data set [2] came to 3.8 nM.

With `CC(C)(C)CNC(=O)C[C@H](NC(=O)N1CCC(C(=O)Nc2cnccn2)CC1)C(=O)N[C@@H](Cc1ccccc1)C(=O)NCc1ccccc1Cl`, in data set [2], the IC50 amounted to 18 nM.

Take `CC(C)C[C@H](NC(=O)[C@H](CC(=O)NCC(C)(C)C)NC(=O)N1CCC(NC(=O)c2cnccn2)CC1)C(=O)NCc1ccccc1Cl`: the IC50 in data set [2] came to 21.8 nM.

One may read the inhibition in vivo as the share of the control response that was lost under treatment. High values mean a strong effect, low ones a weak effect. Take `CC(C)(C)CNC(=O)C[C@H](NC(=O)N1CCC(NC(=O)c2ccc(F)cc2)CC1)C(=O)N[C@@H](CCc1ccccc1)C(=O)NCc1ccccc1Cl`: the IC50 came out at 6.3 nM in data set [1], 1.2 nM in data set [2] and 8.4 nM in data set [4]. This compound also showed an inhibition in vivo at 5 mg/kg in data set [7] greater than 50%. Also, in data set [3], the inhibition is greater than 70%. The compound further gave a half-life at 2 µM in data set [6] of 11.2 h.

Take `C[C@H](NC(=O)[C@H](CC(=O)NCC(C)(C)C)NC(=O)N1CCC(C(=O)Nc2cnccn2)CC1)C(=O)NCc1ccccc1Cl`: the IC50 in data set [2] came to 19.7 nM.

Take `CC(C)(C)CNC(=O)C[C@H](NC(=O)N1CCC(C(=O)Nc2ccc(F)cc2)CC1)C(=O)N[C@@H](CCc1ccccc1)C(=O)NCc1ccccc1Cl`: the IC50 in data set [1] came to 12.5 nM; in data set [2] it was 1.5 nM; in data set [4], 13.9 nM. Also, the inhibition result in data set [3] and in data set [5] was “Active” in each case.

On to `CC(C)(C)CNC(=O)C[C@H](NC(=O)N1CCC(C(=O)NCc2nccs2)CC1)C(=O)N[C@@H](CCc1ccccc1)C(=O)NCc1ccccc1Cl`, for which the figures for the IC50 in data set [1], in data set [2] and in data set [4] were 22.5 nM, 1 nM and 20.7 nM, respectively. The inhibition entry in data set [3] and in data set [5] was “Active” each time.

In the case of `CC(C)(C)CNC(=O)C[C@H](NC(=O)N1CCC(C(=O)Nc2cnccn2)CC1)C(=O)N[C@@H](CCc1ccccc1)C(=O)NCc1ccc(F)cc1F`, in data set [2], the IC50 came out at 6.6 nM.

For the compound `CC(C)(C)CNC(=O)C[C@H](NC(=O)N1CCC(C(=O)Nc2ccc(C(F)(F)F)cc2)CC1)C(=O)N[C@@H](CCc1ccccc1)C(=O)NCc1ccccc1Cl`, in data set [2], the IC50 amounted to 192 nM.

With `C[C@H](NC(=O)[C@H](CC(=O)NCC(C)(C)C)NC(=O)N1CCC(NC(=O)c2cnccn2)CC1)C(=O)NCc1ccccc1Cl`, in data set [2], the IC50 came to 13.3 nM.

As to `CC(C)(C)CNC(=O)C[C@H](NC(=O)C1CCN(C(=O)c2cnccn2)CC1)C(=O)N[C@@H](CCc1ccccc1)C(=O)NCc1ccccc1Cl`, the IC50 was 11.8 nM in data set [1], 2.4 nM in data set [2] and 15.9 nM in data set [4].

In the case of `CC(C)(C)CNC(=O)C[C@H](NC(=O)N1CCC(NC(=O)c2cnccn2)CC1)C(=O)N[C@@H](CCc1ccccc1)C(=O)NCc1ccccc1Cl`, the IC50 in data set [1] came to 18.8 nM; in data set [2], 1.1 nM; in data set [4] it was 20.3 nM.

Take `CC(C)(C)CNC(=O)C[C@H](NC(=O)N1CCC(C(=O)Nc2ccon2)CC1)C(=O)N[C@@H](CCc1ccccc1)C(=O)NCc1ccccc1Cl`: the IC50 in data set [2] came to 7 nM.

As to `CC(C)C[C@H](NC(=O)[C@H](CCc1ccccc1)NC(=O)CN1CCOCC1)C(=O)N[C@@H](Cc1ccccc1)C(=O)N[C@@H](CC(C)C)C(=O)[C@@]1(C)CO1` [CARFILZOMIB], half-maximal inhibition in data set [1] (IC50) was put at 1.5 nM. In addition, the inhibition result in data set [7], in data set [3] and in data set [5] was “Active” each time.

Turning to `CC(C)C[C@H](NC(=O)[C@H](CC(=O)NCC(C)(C)C)NC(=O)N1CCC(C(=O)Nc2cnccn2)CC1)C(=O)NCc1ccccc1Cl`, in data set [2], the IC50 turned out to be 11.6 nM.

Consider `CC(C)(C)CNC(=O)C[C@H](NC(=O)N1CCC(NC(=O)c2cnccn2)CC1)C(=O)N[C@@H](CCc1ccccc1)C(=O)NCc1ccc2c(c1)OCO2`, for which the IC50 in data set [2] is 10 nM.

The values are drawn from ChEMBL document CHEMBL4002597, “Exploration of novel piperazine or piperidine constructed non-covalent peptidyl derivatives as proteasome inhibitors” (Eur J Med Chem, 2017).
